TMEM16A inh – mouse TMEM16A channel inhibition, primary screen; AID 588511; HEK293 TMEM16A/YFP iodide influx fluorescence, ionomycin; normalized B-score (activity score, 25-100; higher = stronger inhibition) at 10 µM; hit rate 1.2% among 310,000;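 active means ratio plate-corrected score three or more library SD toward inhibition, starting fluorescence score within five deviations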;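 further: score derived from kinetic fluorescence span divided by baseline fluorescence per well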
Target sequence (Q8BHY3 whole entry, looked up): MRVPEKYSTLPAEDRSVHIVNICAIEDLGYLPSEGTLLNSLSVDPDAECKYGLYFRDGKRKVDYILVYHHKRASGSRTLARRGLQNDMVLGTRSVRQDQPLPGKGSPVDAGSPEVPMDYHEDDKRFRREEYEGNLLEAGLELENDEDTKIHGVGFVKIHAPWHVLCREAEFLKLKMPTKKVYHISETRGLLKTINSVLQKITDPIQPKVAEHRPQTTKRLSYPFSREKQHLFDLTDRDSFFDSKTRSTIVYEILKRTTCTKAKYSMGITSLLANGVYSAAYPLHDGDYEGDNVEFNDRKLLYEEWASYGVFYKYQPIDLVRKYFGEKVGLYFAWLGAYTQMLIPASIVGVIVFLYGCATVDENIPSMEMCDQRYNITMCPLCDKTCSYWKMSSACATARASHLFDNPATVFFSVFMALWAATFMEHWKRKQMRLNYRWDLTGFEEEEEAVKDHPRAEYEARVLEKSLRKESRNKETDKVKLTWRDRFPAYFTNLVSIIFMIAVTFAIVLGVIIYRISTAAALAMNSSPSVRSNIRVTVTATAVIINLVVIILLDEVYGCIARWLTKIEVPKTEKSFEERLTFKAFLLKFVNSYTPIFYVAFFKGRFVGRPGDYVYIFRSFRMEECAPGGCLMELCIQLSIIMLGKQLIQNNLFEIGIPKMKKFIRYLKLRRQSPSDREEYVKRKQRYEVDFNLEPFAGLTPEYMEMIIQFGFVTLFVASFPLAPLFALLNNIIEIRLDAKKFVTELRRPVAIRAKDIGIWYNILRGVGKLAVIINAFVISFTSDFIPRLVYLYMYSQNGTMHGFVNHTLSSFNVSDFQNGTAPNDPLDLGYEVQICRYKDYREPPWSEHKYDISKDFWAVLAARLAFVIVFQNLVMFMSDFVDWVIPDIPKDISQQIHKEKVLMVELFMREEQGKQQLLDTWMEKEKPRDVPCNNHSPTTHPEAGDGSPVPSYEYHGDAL
MC4R antag cAMP – blocks human MC4R cAMP signaling | P32245 | MC4R-expressing cells, MTII-stimulated cAMP, LANCE TR-FRET | inhibition, % at 6.5 µM | hit rate 0.48% among 360,000 | AID 540295;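 active means inhibition above its plate's cutoff, the mean of tested wells on that plate plus 3 SD, cut at about 29% in these data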
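Assay system: U2OS cells stably expressing human melanocortin 4 receptor (MC4R) / Dosing: 6.5 µM / Timing: compound 30 min, challenge 1 h, detection 1 h / Measured by: Eu-cAMP/anti-cAMP TR-FRET, emission 671 nm / Replicates: singlicate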
CSC inhib – cancer stem cell inhibition | inhibition, % at 7.5 µM | cancer stem cell-like cells viability, luminescence | hit rate 1.1% among 300,000; in the data active means inhibition above about 75%; tested in HMLE shEcad cells
Beta cell apopt – beta cell apoptosis inhibition | INS-1E cytokine-induced death, ATP luminescence, 48 h; percent of positive-control rescue, neutral wells zero | protection from apoptosis, % (concentration not given with the values) | hit rate 0.8% among 300,000;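 active means Every replicate reaches about 75%, or at least half do and their mean reaches it too, limit read from the data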;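 further: higher means more ATP so stronger rescue from cytokine killing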
MC4R ag barr – activates human MC4R beta-arrestin recruitment; AID 540308; hit rate 0.98% among 360,000; U2OS MC4R beta-arrestin complementation, luminescence; percent of melanotan II response, DMSO zero; activation, % at 8.9 µM;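 active means activation above a per-plate cutoff, the mean activation of sample wells on that plate plus 3 SD, cut at about 8% in these data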
ANO1 activ – activates or potentiates the mouse TMEM16A chloride channel; B-score at 10 µM; HEK293 TMEM16A/YFP-H148Q/I152L, iodide quench fluorescence; active compounds read low; Q8BHY3; hit rate 0.3% among 340,000; AID 623877;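 active means fluorescence-ratio B-score plate-corrected deviation score at least 3 library SD below zero, with starting fluorescence score within 5 deviations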;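 further: channel opened by trigger with iodide after compound preincubation; score built on the fluorescence ratio of max minus min over baseline; more negative score means more quench and so TMEM16A activation or potentiation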
TMEM16A reconf – reconfirmed blocker of mouse TMEM16A calcium-activated chloride channel. shares compounds with TMEM16A inh. HEK293 TMEM16A/YFP-H148Q, iodide quench fluorescence; ionomycin added to raise cell calcium. inhibition, % at 10 µM. hit rate 39% among 2,300;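 active means mean duplicate percent inhibition, scaled so buffer wells are 0 and the reference blocker 100, over three buffer SD above buffer mean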
TMEM16A Ca cntr – alters calcium mobilization in TMEM16A HEK293 cells, counter-screen. shares compounds with TMEM16A inh. hit rate 2% among 2,300. AID 652231. calcium response (% of ionomycin), % at 10 µM. TMEM16A/YFP HEK293, Fluo4 calcium mobilization;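 active means duplicate-averaged calcium signal over 20% of the ionomycin maximum, relative to buffer baseline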;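 further: each well's signal is peak minus trough fluorescence divided by its pre-addition baseline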
Parental YFP cnt – counter-screen for TMEM16A inhibitors: effect in parental YFP-HEK293 cells. shares compounds with TMEM16A inh. iodide YFP quench, ionomycin. YFP ratio F(max-min)/F0 at 10 µM. 2,300 tested, under 10 active. AID 652233;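 active means yellow fluorescent protein signal ratio exceeding the buffer control mean by over 5 SD of those controls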;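 further: ratio is mean of duplicate wells from kinetic YFP trace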
ClC-1 rat inh – blocks the rat ClC-1 voltage-dependent chloride channel. ratio percent, % at 10 µM. shares compounds with TMEM16A inh. CHO ClC-1-YFP, iodide influx fluorescence quench; iodide control reads 0, buffer control 100. 2,300 tested, under 10 active;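 active means duplicate-mean ratio percent above the mean of iodide-only control wells, which defines zero, plus 5 of their SD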;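 further: higher percent means stronger block of ClC-1 iodide influx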
Each line names hits and unclear results; the compound was inactive in the other large screens (follow-up assays come after a bar, where shown). Rows were chosen to be rich in hits. Some 3.8% of all compounds tested hit in one or more screens of this group.

CN(CC(CC(=O)Nc1nncs1)c1ccccc1)S(=O)(=O)c1ccc(Br)cc1 (centres undefined)	TMEM16A inh 100 | TMEM16A reconf inactive | TMEM16A Ca cntr inactive | Parental YFP cnt inactive | ClC-1 rat inh inactive
Cc1sc2nc(SCc3ccc(C(=O)O)cc3)n(Cc3ccco3)c(=O)c2c1C	TMEM16A inh 25 | TMEM16A reconf 30% | TMEM16A Ca cntr inactive | Parental YFP cnt inactive | ClC-1 rat inh inactive
CCn1c2ccc(OC)cc2c2nc3ccccc3nc21	none (no result: MC4R antag cAMP, MC4R ag barr, ANO1 activ)
COc1cc(NC(=O)c2ccc(C)cc2)ccc1NC(=O)c1cc2ccccc2o1	none
Cc1cccc2c1N(C(=O)CN1C(=O)c3ccccc3C1=O)C(C)(C)c1ssc(=S)c1-2	none
CC/C(=N\OC(=O)c1ccc(OC(C)C)cc1)c1ccc(C)cc1	TMEM16A inh 100 (no result: CSC inhib) | TMEM16A reconf inactive | TMEM16A Ca cntr inactive | Parental YFP cnt inactive | ClC-1 rat inh inactive
c1ccc(-c2nnc(N3CCN(c4ccccn4)CC3)c3ccccc23)cc1	none
O=C(CSc1nc2ccccc2o1)Nc1nc(-c2ccccc2)cs1	TMEM16A inh 100 | TMEM16A reconf 47.5% | TMEM16A Ca cntr inactive | Parental YFP cnt inactive | ClC-1 rat inh inactive
O=C(NCCCc1ccccc1)C(=O)NCC1OCCN1S(=O)(=O)c1ccc(F)cc1 (centres undefined)	TMEM16A inh 25 | TMEM16A reconf inactive | TMEM16A Ca cntr inactive | Parental YFP cnt inactive | ClC-1 rat inh inactive
COc1cccc(C(=O)Nc2ccc(Cl)c(C(F)(F)F)c2)c1	TMEM16A inh 25 | TMEM16A reconf 18% | TMEM16A Ca cntr inactive | Parental YFP cnt inactive | ClC-1 rat inh inactive
CC(=O)c1ccc(OCCCC(=O)N2CCN(S(=O)(=O)c3ccc(C(C)C)cc3)CC2)cc1	TMEM16A inh 25 (no result: Beta cell apopt) | TMEM16A reconf inactive | TMEM16A Ca cntr inactive | Parental YFP cnt inactive | ClC-1 rat inh inactive
Cc1ccc2nc(SCC(=O)N3CCC(Cc4ccccc4)CC3)nc(=O)n2c1	TMEM16A inh 100 | TMEM16A reconf 16.5% | TMEM16A Ca cntr inactive | Parental YFP cnt inactive | ClC-1 rat inh inactive
O=C(NCCc1ccccc1F)C1CC(=O)N(c2ccc3c(c2)OCCO3)C1 (centres undefined)	none (no result: TMEM16A inh, CSC inhib, Beta cell apopt, ANO1 activ)
N#CN1CCC(NS(=O)(=O)c2ccc(C(F)(F)F)cc2)C1 (centres undefined)	none (no result: TMEM16A inh)
O=C(c1ccc(-c2ccccc2)cc1)c1ccccc1C(=O)N1CCOCC1	TMEM16A inh 100 | TMEM16A reconf inactive | TMEM16A Ca cntr inactive | Parental YFP cnt inactive | ClC-1 rat inh inactive
COc1ccc(C(=O)C2CCN(CC(=O)Nc3ccccc3F)CC2)cc1	TMEM16A inh 25 | TMEM16A reconf inactive | TMEM16A Ca cntr inactive | Parental YFP cnt inactive | ClC-1 rat inh inactive
CCCCC(=O)Oc1c(S(=O)(=O)c2ccccc2)c(C)nn1C(C)(C)C	TMEM16A inh 25 | TMEM16A reconf inactive | TMEM16A Ca cntr inactive | Parental YFP cnt inactive | ClC-1 rat inh inactive
CCC(=O)N(CC)C1=C(O)c2ccccc2C(=O)C1=O	TMEM16A inh 25 | TMEM16A reconf 26% | TMEM16A Ca cntr inactive | Parental YFP cnt inactive | ClC-1 rat inh inactive
CCN(CC)CCNC1=NCCn2c1cc1cc(OC)ccc12	TMEM16A inh 25 | TMEM16A reconf inactive | TMEM16A Ca cntr inactive | Parental YFP cnt inactive | ClC-1 rat inh inactive
O=C(CSc1nnc(-c2ccncc2)n1Cc1ccco1)Nc1nc(-c2ccccc2)cs1	TMEM16A inh 25 | TMEM16A reconf 30% | TMEM16A Ca cntr inactive | Parental YFP cnt inactive | ClC-1 rat inh inactive
CSc1nc(-c2ccc(Cl)cc2Cl)[nH]c(=O)c1C#N	TMEM16A inh 25 | TMEM16A reconf 50% | TMEM16A Ca cntr inactive | Parental YFP cnt inactive | ClC-1 rat inh inactive
O=C1NC[C@H](Cc2ccccc2)N(CC2CCN(CCCCc3ccccc3)CC2)C1=O	none (no result: TMEM16A inh, CSC inhib, Beta cell apopt, ANO1 activ)
COc1ccc(CCNC(=O)CCN2C(=O)C(C)Oc3ccc(C)cc32)cc1OC (centres undefined)	TMEM16A inh 100 | TMEM16A reconf inactive | TMEM16A Ca cntr inactive | Parental YFP cnt inactive | ClC-1 rat inh inactive
CC(C)(C)n1cnc2cc(NS(=O)(=O)c3ccc(Br)cc3)ccc21	TMEM16A inh 25 | TMEM16A reconf inactive | TMEM16A Ca cntr inactive | Parental YFP cnt inactive | ClC-1 rat inh inactive
O=C(NCCCSc1ccccc1)c1cc(Br)ccc1O	TMEM16A inh 100, CSC inhib 80 | TMEM16A reconf 52% | TMEM16A Ca cntr inactive | Parental YFP cnt inactive | ClC-1 rat inh inactive
O=S(=O)(Nc1nc2ccccc2nc1N1CCN(c2ccccc2)CC1)c1ccc(F)cc1	none | TMEM16A reconf 32% | TMEM16A Ca cntr inactive | Parental YFP cnt inactive | ClC-1 rat inh inactive
Cc1cc(C(=O)OCC(=O)Nc2ccc(F)cc2F)c(C)o1	TMEM16A inh 100 | TMEM16A reconf inactive | TMEM16A Ca cntr inactive | Parental YFP cnt inactive | ClC-1 rat inh inactive
Cc1ccc(S(=O)(=O)Nc2ccc3c(c2)ncn3C(C)(C)C)cc1	none
O=C(NC1CCCCC1)c1cccc2c(-c3ccc(F)c(F)c3)coc12	none (no result: TMEM16A inh, CSC inhib, Beta cell apopt, ANO1 activ)
CC(C)(C)OC(=O)CNC(=O)c1[nH]cnc1C(=O)NC1CCN(C(=O)OC(C)(C)C)CC1	none (no result: MC4R antag cAMP, MC4R ag barr)
O=C(CCCc1ccccc1)NCCS(=O)(=O)N1CCN(c2ccccc2)CC1	none (no result: TMEM16A inh, CSC inhib, Beta cell apopt, ANO1 activ)
O=C1c2ccccc2C(=O)N1Cc1nn2c(-c3ccc(Cl)cc3)nnc2s1	TMEM16A inh 25 (no result: Beta cell apopt) | TMEM16A reconf inactive | TMEM16A Ca cntr inactive | Parental YFP cnt inactive | ClC-1 rat inh inactive
CC1CCCCN1S(=O)(=O)c1ccc(C(=O)N2CCOCC2)cc1 (centres undefined)	none
COc1ccccc1NC(=O)c1cc2cc(Br)ccc2cc1O	TMEM16A inh 100, CSC inhib 106.1, Beta cell apopt inconclusive | TMEM16A reconf 76.0% | TMEM16A Ca cntr inactive | Parental YFP cnt inactive | ClC-1 rat inh inactive
CCOC(=O)c1c(NC(=O)Cn2nc(C(F)F)cc2C(F)F)sc(C)c1C	none
COc1ccccc1N(CC(=O)Nc1ccccc1C)S(C)(=O)=O	none
COc1ccc(C)cc1NC(=O)Nc1cccc(C)c1	none
Cc1cccc(-n2cnc3cc(C(=O)N4CCCCC4)ccc32)c1	TMEM16A inh 25 | TMEM16A reconf inactive | TMEM16A Ca cntr inactive | Parental YFP cnt inactive | ClC-1 rat inh inactive
COc1cc(/C=N/NC(=O)c2nonc2C)ccc1O	none | TMEM16A reconf inactive | TMEM16A Ca cntr inactive | Parental YFP cnt inactive | ClC-1 rat inh inactive
Oc1ccc2nnc3c(Br)cnn3c2c1	none | TMEM16A reconf inactive | TMEM16A Ca cntr inactive | Parental YFP cnt inactive | ClC-1 rat inh inactive
CC1(C(=O)Nc2ccc(Cl)c(Cl)c2)CCN1Cc1ccccc1OC(F)F (centres undefined)	none (no result: TMEM16A inh, CSC inhib, Beta cell apopt, ANO1 activ)
